We go through 2 molecules from ChEMBL document CHEMBL4196175, “First SAR Study for Overriding NRAS Mutant Driven Acute Myeloid Leukemia” (J Med Chem, 2018).

Data set [1] can be described thus: AUCinfinity in mouse at 10 mg/kg, po. More on the design: dose 10 mg/kg, route oral, time infinity. As to conditions: in vivo. It counts as ADME, organism-based.
The nature of data set [2]: MRTinfinity in mouse at 10 mg/kg, po. It counts as ADME, organism-based. As to conditions: in vivo.
The target of data set [3] is T1, Activated CDC42 kinase 1 (Homo sapiens, UniProt Q07912). As to the kind of experiment: Inhibition of ACK1 in human OCI-AML3 cells harboring NRAS Q61L mutant assessed as reduction in P70S6K1 phosphorylation at Thr421/Ser424 after 2 hrs by Western blot analysis. It counts as cell-based. Put shortly: (§1)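 Ba/F3-NRAS-G12D or OCI-AML3 cells exposed 2 h to compounds (1 µM, or a dose series in OCI-AML3); phospho-p70S6K1, phospho-AKT S473, phospho-JNK and phospho-p38 assessed by western blot, actin as loading control.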
T1 sequence (Q07912 whole entry, looked up): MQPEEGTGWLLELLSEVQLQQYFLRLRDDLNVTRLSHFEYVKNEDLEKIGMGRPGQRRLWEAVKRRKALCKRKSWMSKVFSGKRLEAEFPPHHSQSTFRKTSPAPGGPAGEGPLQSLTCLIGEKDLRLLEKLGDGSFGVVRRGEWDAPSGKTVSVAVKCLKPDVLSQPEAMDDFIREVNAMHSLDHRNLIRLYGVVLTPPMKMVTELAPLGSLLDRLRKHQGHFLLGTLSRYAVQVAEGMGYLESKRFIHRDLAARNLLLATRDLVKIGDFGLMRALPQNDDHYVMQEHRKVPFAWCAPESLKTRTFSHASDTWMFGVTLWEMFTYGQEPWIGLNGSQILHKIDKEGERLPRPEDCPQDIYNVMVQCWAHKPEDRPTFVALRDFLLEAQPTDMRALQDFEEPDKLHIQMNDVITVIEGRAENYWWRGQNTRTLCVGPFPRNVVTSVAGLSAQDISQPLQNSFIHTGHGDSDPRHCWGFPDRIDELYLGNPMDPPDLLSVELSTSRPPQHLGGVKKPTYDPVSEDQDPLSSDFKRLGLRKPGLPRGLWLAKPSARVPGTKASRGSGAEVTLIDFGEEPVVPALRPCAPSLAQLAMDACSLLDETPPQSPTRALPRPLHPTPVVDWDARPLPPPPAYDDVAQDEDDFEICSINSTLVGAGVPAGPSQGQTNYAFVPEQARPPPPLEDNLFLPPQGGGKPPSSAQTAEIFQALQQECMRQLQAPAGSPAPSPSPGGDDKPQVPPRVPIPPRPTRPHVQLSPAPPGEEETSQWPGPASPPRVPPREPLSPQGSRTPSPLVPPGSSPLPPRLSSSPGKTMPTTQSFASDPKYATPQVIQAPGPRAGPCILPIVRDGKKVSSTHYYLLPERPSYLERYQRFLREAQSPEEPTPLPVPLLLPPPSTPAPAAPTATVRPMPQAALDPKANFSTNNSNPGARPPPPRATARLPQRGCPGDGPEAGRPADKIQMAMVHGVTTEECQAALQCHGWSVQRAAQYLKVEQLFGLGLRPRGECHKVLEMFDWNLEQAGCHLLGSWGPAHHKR

Data set [4] deals with T1, Activated CDC42 kinase 1. Briefly: Inhibition of ACK1 in human OCI-AML3 cells harboring NRAS Q61L mutant assessed as reduction in AKT phosphorylation at S473 after 2 hrs by Western blot analysis. The data set is classed as cell-based. Put shortly:
as §1

Data set [5] has as its target T2, Mitogen-activated protein kinase kinase kinase kinase 2 (Homo sapiens) (UniProt Q12851).
T2 sequence (whole entry): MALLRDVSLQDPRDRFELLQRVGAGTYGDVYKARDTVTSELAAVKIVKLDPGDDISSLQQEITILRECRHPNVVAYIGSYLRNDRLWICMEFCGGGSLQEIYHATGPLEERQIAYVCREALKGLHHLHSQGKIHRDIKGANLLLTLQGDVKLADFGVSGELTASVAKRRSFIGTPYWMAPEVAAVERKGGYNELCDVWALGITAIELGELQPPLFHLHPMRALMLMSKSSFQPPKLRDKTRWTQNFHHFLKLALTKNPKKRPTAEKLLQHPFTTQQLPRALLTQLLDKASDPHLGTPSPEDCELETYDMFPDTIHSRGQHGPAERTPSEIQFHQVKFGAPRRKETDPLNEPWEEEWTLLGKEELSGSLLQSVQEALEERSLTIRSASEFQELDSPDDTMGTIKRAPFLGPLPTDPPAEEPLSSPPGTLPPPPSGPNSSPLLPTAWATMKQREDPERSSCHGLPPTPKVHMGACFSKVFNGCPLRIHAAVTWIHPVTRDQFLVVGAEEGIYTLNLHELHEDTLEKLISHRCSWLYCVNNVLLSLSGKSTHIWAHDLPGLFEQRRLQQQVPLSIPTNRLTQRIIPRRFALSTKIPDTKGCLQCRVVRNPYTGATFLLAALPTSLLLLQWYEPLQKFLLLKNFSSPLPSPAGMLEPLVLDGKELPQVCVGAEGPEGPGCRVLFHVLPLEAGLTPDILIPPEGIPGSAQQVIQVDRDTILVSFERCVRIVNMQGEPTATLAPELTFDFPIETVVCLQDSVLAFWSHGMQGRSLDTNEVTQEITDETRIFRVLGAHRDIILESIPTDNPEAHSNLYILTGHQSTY
As to the kind of experiment: Inhibition of GCK in human OCI-AML3 cells harboring NRAS Q61L mutant assessed as reduction in p38 phosphorylation at Thr180/Tyr182 after 2 hrs by Western blot analysis. The data set is classed as cell-based. In outline: as §1

For data set [6], the system named is OCI-AML-3. As to the kind of experiment: Induction of apoptosis in human OCI-AML3 cells harboring NRAS Q61L mutant assessed as increase in cleaved PARP levels at 1 uM after 24 hrs by Western blot analysis. It counts as functional, cell-based. Put shortly:
(§2)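 Cells treated 24 h with indicated concentrations (1 µM; 5 µM also used in Ba/F3-NRAS-G12D); cleaved PARP, cleaved caspase 3, bcl-2 and MCL1 detected by western blot with actin as loading control.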

In data set [7] the test system is OCI-AML-3. As to the kind of experiment: Induction of apoptosis in human OCI-AML3 cells harboring NRAS Q61L mutant assessed as increase in cleaved caspase-3 levels at 1 uM after 24 hrs by Western blot analysis. The data set is classed as functional, cell-based. Put shortly: as §2
Data set [8] concerns OCI-AML-3. Briefly: Induction of apoptosis in human OCI-AML3 cells harboring NRAS Q61L mutant assessed as decrease in bcl2 levels at 1 uM after 24 hrs by Western blot analysis. It counts as functional, cell-based. In outline: as §2
(A western blot detects proteins with antibodies after separation by electrophoresis.)

The test system of data set [9] is OCI-AML-3. As to the kind of experiment: Induction of apoptosis in human OCI-AML3 cells harboring NRAS Q61L mutant assessed as decrease in mcl1 levels at 1 uM after 24 hrs by Western blot analysis. The data set is classed as functional, cell-based. Put shortly: as §2
Data set [10] deals with Tyrosine-protein kinase ABL2 (Homo sapiens) (UniProt P42684). Briefly: Inhibition of human ABL2 at 1 uM relative to control.
Tyrosine-protein kinase ABL2 (Homo sapiens), sequence (P42684 whole entry): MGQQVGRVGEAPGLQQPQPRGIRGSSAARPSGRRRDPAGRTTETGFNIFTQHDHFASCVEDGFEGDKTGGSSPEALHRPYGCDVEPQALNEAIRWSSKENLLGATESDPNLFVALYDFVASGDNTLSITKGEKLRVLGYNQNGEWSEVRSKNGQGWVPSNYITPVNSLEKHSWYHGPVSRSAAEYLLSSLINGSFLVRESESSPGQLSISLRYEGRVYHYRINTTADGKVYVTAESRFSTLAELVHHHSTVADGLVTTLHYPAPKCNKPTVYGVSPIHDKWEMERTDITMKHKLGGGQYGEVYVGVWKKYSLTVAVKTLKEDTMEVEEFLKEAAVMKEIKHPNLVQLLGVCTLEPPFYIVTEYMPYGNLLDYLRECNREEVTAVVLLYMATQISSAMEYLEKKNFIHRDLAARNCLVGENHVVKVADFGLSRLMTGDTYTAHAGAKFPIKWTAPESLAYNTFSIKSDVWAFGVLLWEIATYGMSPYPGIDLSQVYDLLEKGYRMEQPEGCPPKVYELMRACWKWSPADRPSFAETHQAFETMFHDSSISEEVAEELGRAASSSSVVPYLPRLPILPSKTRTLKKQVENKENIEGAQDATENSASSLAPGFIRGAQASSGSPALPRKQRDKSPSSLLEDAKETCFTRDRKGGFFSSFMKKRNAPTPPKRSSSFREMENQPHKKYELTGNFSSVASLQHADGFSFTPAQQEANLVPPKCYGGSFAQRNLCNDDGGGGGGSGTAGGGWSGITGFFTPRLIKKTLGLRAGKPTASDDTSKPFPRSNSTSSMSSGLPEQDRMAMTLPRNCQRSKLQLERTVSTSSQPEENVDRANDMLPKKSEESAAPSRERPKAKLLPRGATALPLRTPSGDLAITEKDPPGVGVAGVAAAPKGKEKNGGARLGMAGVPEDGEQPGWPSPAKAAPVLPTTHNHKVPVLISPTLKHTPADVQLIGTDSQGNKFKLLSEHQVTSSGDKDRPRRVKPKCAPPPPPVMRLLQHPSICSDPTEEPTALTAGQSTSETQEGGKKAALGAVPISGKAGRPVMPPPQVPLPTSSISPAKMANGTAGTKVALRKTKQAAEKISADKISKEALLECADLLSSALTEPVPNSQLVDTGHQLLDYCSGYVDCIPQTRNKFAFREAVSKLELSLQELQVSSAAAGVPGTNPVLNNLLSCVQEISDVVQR
The target in data set [11] is Tyrosine-protein kinase CSK (Homo sapiens) (UniProt P41240). Briefly: Inhibition of human CSK at 1 uM relative to control.
Data set [12] has as its target Tyrosine-protein kinase Fgr (Homo sapiens) (UniProt P09769). As to the kind of experiment: Inhibition of human FGR at 1 uM relative to control.
Data set [13] deals with Serine/threonine-protein kinase B-raf (Homo sapiens) (UniProt P15056). As to the kind of experiment: Inhibition of human BRAF at 1 uM relative to control.
Data set [14] addresses Macrophage colony-stimulating factor 1 receptor (Homo sapiens) (UniProt P07333). As to the kind of experiment: Inhibition of human FMS at 1 uM relative to control.
For data set [15], the target named is Platelet-derived growth factor receptor alpha (Homo sapiens) (UniProt P16234). Briefly: Inhibition of human PDGFRa at 1 uM relative to control.
Platelet-derived growth factor receptor alpha (Homo sapiens), sequence (P16234 whole entry): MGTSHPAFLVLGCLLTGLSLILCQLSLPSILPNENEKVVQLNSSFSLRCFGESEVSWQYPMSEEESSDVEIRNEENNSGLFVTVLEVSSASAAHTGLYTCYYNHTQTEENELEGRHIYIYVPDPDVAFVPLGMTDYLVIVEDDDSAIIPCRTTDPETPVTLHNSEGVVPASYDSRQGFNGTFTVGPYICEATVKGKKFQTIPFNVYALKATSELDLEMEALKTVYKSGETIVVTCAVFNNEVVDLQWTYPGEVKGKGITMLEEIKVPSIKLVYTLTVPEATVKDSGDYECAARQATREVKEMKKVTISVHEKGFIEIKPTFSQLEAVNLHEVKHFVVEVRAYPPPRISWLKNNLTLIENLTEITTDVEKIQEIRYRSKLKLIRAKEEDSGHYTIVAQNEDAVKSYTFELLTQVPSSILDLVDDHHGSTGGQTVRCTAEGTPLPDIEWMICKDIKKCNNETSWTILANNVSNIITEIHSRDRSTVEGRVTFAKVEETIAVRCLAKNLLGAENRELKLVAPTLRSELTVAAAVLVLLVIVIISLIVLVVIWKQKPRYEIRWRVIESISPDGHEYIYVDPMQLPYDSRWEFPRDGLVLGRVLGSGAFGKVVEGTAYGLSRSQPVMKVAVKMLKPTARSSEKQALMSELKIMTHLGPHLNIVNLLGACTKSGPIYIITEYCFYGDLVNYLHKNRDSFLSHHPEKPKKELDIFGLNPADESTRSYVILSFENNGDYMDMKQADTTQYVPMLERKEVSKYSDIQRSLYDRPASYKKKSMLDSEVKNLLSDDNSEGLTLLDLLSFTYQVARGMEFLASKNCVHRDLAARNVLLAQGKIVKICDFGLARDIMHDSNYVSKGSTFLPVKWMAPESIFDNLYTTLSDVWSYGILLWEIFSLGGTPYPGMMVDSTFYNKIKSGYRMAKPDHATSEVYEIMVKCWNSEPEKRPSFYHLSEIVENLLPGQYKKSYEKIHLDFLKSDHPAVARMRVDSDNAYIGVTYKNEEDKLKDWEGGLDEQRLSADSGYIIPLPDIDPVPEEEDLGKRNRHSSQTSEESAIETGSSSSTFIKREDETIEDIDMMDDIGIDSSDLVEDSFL
The target in data set [16] is Fibroblast growth factor receptor 2 (Homo sapiens) (UniProt P21802). Briefly: Inhibition of human FGFR2 at 1 uM relative to control.
In data set [17] the test system is OCI-AML-3. As to the kind of experiment: Induction of apoptosis in human OCI-AML3 cells harboring NRAS Q61L mutant assessed as increase in apoptotic cells at 1 uM after 24 hrs by annexin V/propidium iodide staining based FACS analysis relative to control. It counts as functional. In outline: (§3)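 Apoptosis scored by flow cytometry after FITC-annexin V/propidium iodide dual staining following 24 h exposure, at 1 µM or a range of indicated concentrations; three independent experiments, mean with SD, one-way ANOVA.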
Background: A flow cytometer gives signals particle by particle.

In data set [18] the test system is OCI-AML-3. As to the kind of experiment: Induction of apoptosis in human OCI-AML3 cells harboring NRAS Q61L mutant assessed as increase in apoptotic cells after 24 hrs by annexin V/propidium iodide staining based FACS analysis. The data set is classed as functional, cell-based. In outline: as §3
Data set [19] deals with OCI-AML-3. Briefly: Cell cycle arrest in human OCI-AML3 cells harboring NRAS Q61L mutant assessed as accumulation at G0/G1 phase at 1 uM after 24 hrs by propidium iodide staining based FACS analysis. The data set is classed as functional. In outline: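 OCI-AML3 cells treated 24 h at indicated concentrations, including 1 µM; cell-cycle phase distribution measured by flow cytometry after propidium iodide staining.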

Data set [20] has as its target RAF proto-oncogene serine/threonine-protein kinase (Homo sapiens) (UniProt P04049). Conditions: 1 uM.
The target of data set [21] is Proto-oncogene tyrosine-protein kinase Src (Homo sapiens) (UniProt P12931). Conditions: 1 uM.
Proto-oncogene tyrosine-protein kinase Src (Homo sapiens), sequence (P12931 2-536 limits assumed): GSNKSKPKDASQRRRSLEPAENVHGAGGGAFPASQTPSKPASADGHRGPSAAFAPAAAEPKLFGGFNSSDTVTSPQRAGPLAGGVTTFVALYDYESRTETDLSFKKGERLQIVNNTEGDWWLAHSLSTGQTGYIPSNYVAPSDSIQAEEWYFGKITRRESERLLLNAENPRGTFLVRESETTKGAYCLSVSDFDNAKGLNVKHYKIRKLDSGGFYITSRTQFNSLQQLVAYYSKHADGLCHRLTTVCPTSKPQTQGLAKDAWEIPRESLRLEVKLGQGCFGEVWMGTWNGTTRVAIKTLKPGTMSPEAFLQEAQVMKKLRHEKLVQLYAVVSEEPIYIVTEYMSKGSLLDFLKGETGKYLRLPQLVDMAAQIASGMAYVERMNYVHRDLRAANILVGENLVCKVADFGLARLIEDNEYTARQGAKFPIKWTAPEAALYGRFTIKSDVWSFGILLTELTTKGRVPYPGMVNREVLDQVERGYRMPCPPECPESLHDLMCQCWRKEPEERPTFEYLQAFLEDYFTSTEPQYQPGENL
In data set [22] the target is T1, Activated CDC42 kinase 1. Conditions: 1 uM.
For data set [23], the system named is BaF3. As to the kind of experiment: Induction of apoptosis in mouse BA/F3 cells expressing NRAS-G12D mutant assessed as increase in cleaved PARP levels at 1 uM after 24 hrs by Western blot analysis. It counts as functional, cell-based. Put shortly: as §2
For data set [24], the system named is BaF3. As to the kind of experiment: Induction of apoptosis in mouse BA/F3 cells expressing NRAS-G12D mutant assessed as increase in cleaved caspase-3 levels at 1 uM after 24 hrs by Western blot analysis. The data set is classed as functional, cell-based. In outline:
as §2

For orientation: AUC(0-inf) means total exposure, with the tail of the curve extrapolated. Lower therefore signals low exposure. One may read the MRT inf as the average time that molecules of a dose stay in the body. For orientation: inhibition means how much of the control response was suppressed.

Calls of active or inactive are those of the source. No cut-off for these calls is given here.

Tyrosine-protein kinase Fgr (Homo sapiens), sequence (P09769 2-529 limits assumed): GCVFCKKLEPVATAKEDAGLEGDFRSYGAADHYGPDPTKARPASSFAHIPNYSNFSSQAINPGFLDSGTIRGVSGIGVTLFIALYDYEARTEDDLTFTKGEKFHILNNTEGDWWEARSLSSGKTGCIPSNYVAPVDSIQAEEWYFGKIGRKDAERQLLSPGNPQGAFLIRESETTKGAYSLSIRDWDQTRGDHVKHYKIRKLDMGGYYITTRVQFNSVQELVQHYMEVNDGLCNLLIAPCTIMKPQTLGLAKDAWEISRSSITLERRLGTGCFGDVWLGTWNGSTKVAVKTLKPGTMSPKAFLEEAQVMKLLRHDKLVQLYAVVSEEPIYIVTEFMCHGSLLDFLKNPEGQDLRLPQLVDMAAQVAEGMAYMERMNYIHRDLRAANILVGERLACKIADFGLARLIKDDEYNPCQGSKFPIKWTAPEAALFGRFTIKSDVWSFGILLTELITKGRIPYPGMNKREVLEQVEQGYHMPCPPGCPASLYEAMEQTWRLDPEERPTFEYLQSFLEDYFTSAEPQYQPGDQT
RAF proto-oncogene serine/threonine-protein kinase (Homo sapiens), sequence (P04049 whole entry): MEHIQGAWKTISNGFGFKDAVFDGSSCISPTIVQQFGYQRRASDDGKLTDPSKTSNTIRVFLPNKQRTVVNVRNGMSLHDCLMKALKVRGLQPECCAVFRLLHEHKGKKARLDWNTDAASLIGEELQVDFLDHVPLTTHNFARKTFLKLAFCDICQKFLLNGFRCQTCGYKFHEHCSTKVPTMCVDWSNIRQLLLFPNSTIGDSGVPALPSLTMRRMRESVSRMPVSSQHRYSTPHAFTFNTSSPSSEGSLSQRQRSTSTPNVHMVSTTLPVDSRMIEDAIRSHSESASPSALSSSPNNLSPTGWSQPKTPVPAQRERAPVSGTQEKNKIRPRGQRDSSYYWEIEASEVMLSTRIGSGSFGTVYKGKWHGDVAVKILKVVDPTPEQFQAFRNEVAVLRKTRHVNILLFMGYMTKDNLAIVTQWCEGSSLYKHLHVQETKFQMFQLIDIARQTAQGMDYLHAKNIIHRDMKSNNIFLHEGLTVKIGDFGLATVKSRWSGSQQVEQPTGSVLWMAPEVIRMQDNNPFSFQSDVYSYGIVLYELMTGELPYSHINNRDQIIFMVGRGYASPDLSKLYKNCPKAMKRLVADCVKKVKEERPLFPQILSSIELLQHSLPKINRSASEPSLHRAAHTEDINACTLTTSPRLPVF

In data set [1], `Cc1ccc(NC(=O)c2cccc(C(F)(F)F)c2)cc1N1Cc2cnc(N)nc2N(C)C1=O` had an AUC(0-inf) of 52500 ng·h/mL. Besides, in data set [2], the MRT inf is 18.1 h. Further, the inhibition result on Activated CDC42 kinase 1 [3] was “Dose-dependent effect”; on Activated CDC42 kinase 1 [4] it was “Dose-dependent effect”; in data set [5] it was “Dose-dependent effect”; in data set [10] it was 98.3%; in data set [11], 98.9%; in data set [12], 99.1%. In addition, the inhibition came out at 99.1% in data set [13]; 99.1% in data set [14]; 95% in [15]; 93.5% in data set [16]; 99.4% in [20]; 100% in data set [21]. Moreover, the inhibition against Activated CDC42 kinase 1 [22] was determined as 100%. Besides, the outcome in the data set with OCI-AML-3 [6], with OCI-AML-3 [7], in the data set with OCI-AML-3 [8], in the data set with OCI-AML-3 [9] and in the data set with OCI-AML-3 [19] was Active. In addition, the values for the Activity in the data set with OCI-AML-3 [17] and in the data set on OCI-AML-3 [18] were 15 - 30% and “Dose-dependent effect”, respectively.

In the case of `CC(=O)N1CCN(c2ccc(Nc3ncc4c(n3)N(C)C(=O)N(c3cc(NC(=O)c5cccc(C(F)(F)F)c5)ccc3C)C4)cn2)CC1`, the inhibition result (at Activated CDC42 kinase 1 [3]; on Activated CDC42 kinase 1 [4]; in data set [5]) was “Dose-dependent effect” throughout. Further, the outcome in the data set with BaF3 [23], in the data set on BaF3 [24], with OCI-AML-3 [6], with OCI-AML-3 [7], in the data set with OCI-AML-3 [8] and in the data set on OCI-AML-3 [9] was Active. The result with OCI-AML-3 [19] was Active. Also, the Activity with OCI-AML-3 [17] is reported as 15 - 30%.
